Results: PMC3873001 (Bioorganic & medicinal chemistry, 2013)

Assays:
[1] = Cytotoxicity assessment using L6 cells; type: cell-based; details: rat, L6 cells (rat skeletal myoblasts)
Procedure, shortened: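 Rat skeletal myoblasts (L6) were tested for growth inhibition as the host-cell toxicity counterpart to the parasite assays. IC50 was calculated by linear regression from sigmoidal dose-inhibition curves. Values are means of two independent assays, varying by less than ±50%.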

[2] = tested on: T. cruzi amastigotes (Tulahuen C4) in infected L6 myoblasts; assay: In vitro growth inhibition of T. cruzi amastigotes in infected L6 myoblasts; type: cell-based; details: for IC50: Trypanosoma cruzi, TULAHUEN, L6, read-out: T. cruzi IC-50; for reduction of antichagasic activity compared to 5: compared to compound 5; for reduction of antichagasic activity compared to 3-nitrotriazole counterpart: 2-nitroimidazole analog vs 3-nitrotriazole counterpart (13 vs 9; 14 vs 11)
[3] = tested on: T. b. rhodesiense bloodstream form trypomastigotes (STIB 900); assay: In vitro growth inhibition of T. b. rhodesiense bloodstream form trypomastigotes; type: cell-based, Trypanosoma b. rhodesiense; details: for IC50: Trypanosoma brucei, RHODESIENSE|STIB900, read-out: T.b.rhod. IC-50; for SI (T.b.rhod.): SI = IC50 in L6 cells / IC50 in T.b. rhodesiense; for activity designation against T.b. rhodesiense: TDR criteria on IC50; for reduction of anti-HAT activity compared to 3-nitrotriazole counterpart: 2-nitroimidazole analog vs 3-nitrotriazole counterpart (13 vs 9; 14 vs 11)
[4] = tested on: L. donovani axenic amastigotes (MHOM-ET-67/L82); assay: In vitro growth inhibition of axenically cultured L. donovani amastigotes; type: cell-based, Leishmania donovani; details: for IC50: Leishmania donovani, read-out: L.don. axen. IC-50; for SI (L.don. axen.): SI = IC50 in L6 cells / IC50 in L. donovani

## Cl.Cl.O=[N+]([O-])c1ncn(CCCN2CCN(Cc3ccc(C(F)(F)F)cc3)CC2)n1 [Compound 1]
[1]
  IC50: > 191 µM
[2]
  IC50: 0.34 µM
[3]
  IC50: 1.38 µM
[4]
  IC50: 58.1 µM
  SI (L.don. axen.): >3

## Cl.Cl.O=[N+]([O-])c1ncn(CCCCN2CCN(Cc3ccc(C(F)(F)F)cc3)CC2)n1 [Compound 2]
[2]
  IC50: 0.412 µM
[3]
  SI (T.b.rhod.): 99
  IC50: 1.2 µM
[4]
  IC50: 44.5 µM
  SI (L.don. axen.): 3

## Cl.Cl.O=[N+]([O-])c1ncn(CCCN2CCN(c3ccc(C(F)(F)F)cc3)CC2)n1 [Compound 3]
[2]
  IC50: 0.04 µM
[3]
  SI (T.b.rhod.): 10
  IC50: 5.33 µM
[4]
  IC50: 25.9 µM
  SI (L.don. axen.): 2

## Cl.Cl.O=[N+]([O-])c1ncn(CCCN2CCN(c3ncccn3)CC2)n1 [Compound 4, 2-{4-[3-(3-nitro-1H-1,2,4-triazol-1-yl)propyl]piperazin-1-yl}pyrimidine dihydrochloride]
[2]
  reduction of antichagasic activity compared to 5: 2 fold

## O=[N+]([O-])c1ncn(CCCN2CCN(c3ccncc3)CC2)n1 [Compound 6, 1-[3-(3-nitro-1H-1,2,4-triazol-1-yl)propyl]-4-(pyridin-4-yl)piperazine]
[2]
  reduction of antichagasic activity compared to 5: more than 10 fold

## Cl.Cl.Cl.Cl.O=[N+]([O-])c1ncn(CCCN2CCN(c3ccc(Cl)c(Cl)c3)CC2)n1 [Compound 7, 1-(3,4-dichlorophenyl)-4-[3-(3-nitro-1H-1,2,4-triazol-1-yl)propyl]piperazine dihydrochloride]
[3]
  activity designation against T.b. rhodesiense: active

## COc1ccc(N2CCN(CCCn3cnc([N+](=O)[O-])n3)CC2)cc1 [Compound 9, 1-(4-methoxyphenyl)-4-[3-(3-nitro-1H-1,2,4-triazol-1-yl)propyl]piperazine dihydro-chloride]
[1]
  IC50: 125 µM

## COc1ccc(N2CCN(CCCn3ccnc3[N+](=O)[O-])CC2)cc1.Cl.Cl [Compound 13, 1-(4-methoxyphenyl)-4-[3-(2-nitro-1H-imidazol-1-yl)propyl]piperazine dihydro-chloride]
[2]
  reduction of antichagasic activity compared to 3-nitrotriazole counterpart: about 62 fold
[3]
  reduction of anti-HAT activity compared to 3-nitrotriazole counterpart: ~2 fold

## Cl.Cl.Cl.Cl.O=[N+]([O-])c1nccn1CCCN1CCN(Cc2ccc(Cl)c(Cl)c2)CC1 [Compound 14, 1-[(3,4-dichlorophenyl)methyl]-4-[3-(2-nitro-1H-imidazol-1-yl)propyl]piperazine dihydrochloride]
[2]
  reduction of antichagasic activity compared to 3-nitrotriazole counterpart: about 33 fold
[3]
  reduction of anti-HAT activity compared to 3-nitrotriazole counterpart: ~14 fold

## O=[N+]([O-])c1ncn(CCCNc2nc3ccc(Cl)cc3s2)n1 [Compound 15, 6-chloro-N-[3-(3-nitro-1H-1,2,4-triazol-1-yl)propyl]-1,3-benzothiazol-2-amine]
[3]
  activity designation against T.b. rhodesiense: active
[4]; TDR criteria on IC50
  activity designation against L. donovani: moderately active (IC50 = 1.0-6.0 μM)

## O=[N+]([O-])c1ncn(CCCCNc2nc3ccc(Cl)cc3s2)n1 [Compound 17, 6-chloro-N-[4-(3-nitro-1H-1,2,4-triazol-1-yl)butyl]-1,3-benzothiazol-2-amine]
[3]
  activity designation against T.b. rhodesiense: active

## O=[N+]([O-])c1nccn1CCCCNc1nc2ccc(Cl)cc2s1 [Compound 20, 6-chloro-N-[4-(2-nitro-1H-imidazol-1-yl)butyl]-1,3-benzothiazol-2-amine]
[4]
  IC50: 7.3 µM
